Source: PubChem BioAssay (several laboratories)
Hits are enriched below; roughly 4.3% of the tested compounds scored in any of these assays.
MC4R ag barr: MC4R agonists recruiting beta-arrestin, primary screen, cell-based, luminescence, agonist arm of biased-ligand search; AID 540308, 2011; activation, % at 8.9 µM; Melanocortin receptor 4 (Homo sapiens), P32245; actives 0.98% (n = 360,000); U2OS MC4R beta-arrestin complementation; percent of melanotan II response, DMSO zero;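 active = activation above a per-plate cutoff, the mean activation of sample wells on that plate plus 3 SD, cut at about 8% in these data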
MC4R antagonist: MC4R antagonists of cAMP signaling, primary screen, cell-based, TR-FRET, antagonist arm of biased-ligand search. MC4R-expressing cells, MTII-stimulated cAMP, LANCE TR-FRET. actives 0.48% (n = 360,000). inhibition, % at 6.5 µM;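 active = inhibition above its plate's cutoff, the mean of tested wells on that plate plus 3 SD, cut at about 29% in these data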;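 also: 0% = Melanotan II alone and 100% = Melanotan II plus saturating MCL0020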
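Assay system: human MC4R-expressing U2OS cells; reagent: Melanotan II stimulation of cells; dosing: 6.5 µM single dose; timing: compound 30 min, challenge 1 h, detection 1 h; signal: TR-FRET cAMP assay; replicates: one well per compound, no replicates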
Beta2AR agonist: beta2AR agonists driving receptor internalization, primary screen, cell-based, FAP fluorogen, flow cytometry | response, % (test concentration not listed) | Am2.2-beta2AR cells | Beta-2 adrenergic receptor (Homo sapiens), P07550 | AID 504454, 2011 | actives 0.43% (n = 340,000);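 active = response above a set limit, near 3 SD of response in nonfluorescent compounds, cut at about 42% in these data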
TAAR1 antag: human TAAR1 antagonists, primary screen, Fluo-8 calcium fluorescence, CHO RD-HGA16 cells; antagonist; inhibition, % at 3 µM; actives 1.5% (n = 360,000); AID 624466, 2012;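 active = inhibition above a per-plate cutoff, the mean inhibition of test compounds on that plate plus 3 SD, cut at about 49% in these data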;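 also: 0% = DMSO plus EC80 beta-PEA response and 100% = DMSO alone without agonist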
Target sequence (Q96RJ0 whole entry, looked up): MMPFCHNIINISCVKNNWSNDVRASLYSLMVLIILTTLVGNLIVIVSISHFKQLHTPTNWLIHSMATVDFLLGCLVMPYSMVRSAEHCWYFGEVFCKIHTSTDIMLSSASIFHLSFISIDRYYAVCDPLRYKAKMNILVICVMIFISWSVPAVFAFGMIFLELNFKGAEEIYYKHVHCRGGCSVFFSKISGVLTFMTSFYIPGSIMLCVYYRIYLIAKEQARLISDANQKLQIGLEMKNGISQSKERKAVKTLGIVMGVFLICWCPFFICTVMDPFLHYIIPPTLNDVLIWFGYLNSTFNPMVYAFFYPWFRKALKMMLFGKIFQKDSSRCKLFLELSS
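Test system: RD-HGA16 CHO cells with stable hTAAR1 and Gα16 / Probe or stimulus: EC80 β-phenethylamine stimulus / Times: seeding 17-24 h prior, 75-min 37 °C, 30-min RT dye loading / Detection: Fluo-8 calcium-sensitive fluorescence / Read-out basis: % inhibition scaled between DMSO and EC80 PEA controls / Repeats: singlicate, one well per test compound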
m5-HT2A agonist: mouse Htr2a agonists via beta-arrestin recruitment, primary screen, cell-based, luminescence | 5-hydroxytryptamine receptor 2A (Mus musculus), P35363 | CHO-K1 mHTR2A beta-arrestin complementation; percent of 30 µM serotonin response | activation, % at 7.6 µM | actives 0.66% (n = 360,000) | AID 624169, 2012;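 active = activation above a run cutoff, the mean activation of all tested compounds plus 3 SD, cut at about 14% in these data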;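 also: 0% = plate median of compound wells and 100% = 30 µM serotonin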
TAAR1 agonist: human TAAR1 agonists, primary screen, Fluo-8 calcium fluorescence, CHO RD-HGA16 cells. AID 624467, 2012. vehicle wells 0%, saturating PEA agonist 100%. actives 0.99% (n = 360,000). activation, % at 3 µM. Trace amine-associated receptor 1 (Homo sapiens), Q96RJ0;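 active = activation above the mean activation of all test compounds in the run plus 3 SD, cut at about 38% in these data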
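Test system: RD-HGA16 (CHO) cells co-expressing Gα16 and hTAAR1 | Doses: Single dose, 3 µM | Schedule: 17-24 h seeding, 75 min 37 °C dye, 30 min RT | Evaluation: % activation from peak over basal fluorescence ratio, DMSO-to-PEA scaled | Technique: Kinetic Fluo-8 calcium fluorescence | Benchmarks: Low control DMSO, high control PEA (EC100)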
MOR ag counter: OPRM1 agonists via beta-arrestin recruitment, confirmation, counter-screen for mouse HTR2A agonist project, cell-based, luminescence, single concentration; U2OS OPRM1 beta-arrestin PathHunter; DMSO 0%, DAMGO 9.3 µM 100%; actives 5.3% (n = 2,300); AID 624380, 2012; shares compounds with m5-HT2A agonist; activation, % at 9.3 µM;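 active = mean activation above the mean of DMSO-only wells plus 3 SD, cut at about 0.5% in these data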
Target sequence (P35372 whole entry, looked up): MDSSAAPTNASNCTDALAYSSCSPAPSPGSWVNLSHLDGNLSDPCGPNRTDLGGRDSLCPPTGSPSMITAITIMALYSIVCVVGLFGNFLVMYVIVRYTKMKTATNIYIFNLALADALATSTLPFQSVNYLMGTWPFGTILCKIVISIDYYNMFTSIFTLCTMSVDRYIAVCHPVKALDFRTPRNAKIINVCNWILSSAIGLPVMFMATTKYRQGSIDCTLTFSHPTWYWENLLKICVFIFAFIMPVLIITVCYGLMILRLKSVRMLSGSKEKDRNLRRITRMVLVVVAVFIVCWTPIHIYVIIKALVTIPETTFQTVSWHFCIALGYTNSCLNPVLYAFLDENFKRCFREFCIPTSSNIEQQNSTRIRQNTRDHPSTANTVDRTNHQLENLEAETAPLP
HTR2A ag conf: mouse HTR2A agonists, beta-arrestin recruitment, confirmation, cell-based, luminescence, CHO-K1 PathHunter, triplicate; AID 624381, 2012; DMSO 0%, 30 µM serotonin 100%; actives 19% (n = 2,300); activation, % at 7.6 µM; shares compounds with m5-HT2A agonist;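 active = mean activation across triplicates above the hit threshold derived in the original primary screen, cut at about 15% in these data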
Starred values were filed as active, the others as inactive; . = no result shown.

SMILES | MC4R ag barr | MC4R antagonist | Beta2AR agonist | TAAR1 antag | m5-HT2A agonist | TAAR1 agonist | MOR ag counter | HTR2A ag conf
CCc1ccc(NC(=O)CSc2nc3ccccc3c(=O)n2CCCN2CCC(C)CC2)cc1 | 6.2 | 6.8 | 10.4 | -20.7 | 47.8* | 7.9 | -0.2 | 20.1*
O=C(NC(=S)Nc1ccccn1)c1cccc([N+](=O)[O-])c1 | -0.3 | 0.5 | -7.5 | -11.0 | 27.3* | 0.8 | -0.7 | -4.5
CC(=O)Nc1ccc(SCCN2CC[C@@H](O)CCC2=O)cc1 | -1.0 | 7.8 | -0.1 | 8.6 | 30.1* | 8.0 | -0.6 | -3.7
NCCCC[C@H]1CNC(=S)N1CCc1cccc(F)c1 | -1.2 | 0.7 | 1.7 | 1.1 | 0.0 | 6.9 | . | .
COc1cc(/C=C2\SC(N)=NC2=O)ccc1O | 0.1 | -4.4 | 0.6 | 8.7 | -5.1 | -0.9 | . | .
O=C(NC1CCCCC1)N1CCNCC1 | -1.0 | -6.3 | -1.1 | -1.7 | 14.4* | 4.3 | -0.6 | -2.4
O=C(NC1CCCC1)c1cccc(S(=O)(=O)N2CCCCC2)c1 | 0.0 | -1.5 | -1.1 | -0.9 | 16.3* | -0.2 | -0.5 | 10.5
COc1ccc(NC(=O)Cn2cnc3ccccc3c2=O)cc1OC | -4.7 | -1.1 | -8.4 | 5.0 | -7.5 | -0.1 | . | .
CCN(C(=O)CSc1n[nH]c(N)n1)C1CCCCC1 | 1.6 | 6.8 | 6.8 | -11.0 | 16.8* | 4.7 | -0.7 | -4.7
Cc1ccc(NS(=O)(=O)c2c(C)noc2C)cc1 | -1.5 | 9.3 | -5.7 | -16.9 | -2.9 | -1.3 | . | .
COC(=O)C1=C(C)N(CCc2c[nH]c3ccc(OC)cc23)C(=O)C1 | 1.7 | 10.4 | 14.2 | -8.1 | 17.2* | 1.3 | -0.5 | -0.2
COc1cccc(N2CCN(C(=O)c3ccc(=O)oc3)CC2C)c1 (configuration not stated) | -0.8 | -1.7 | 0.9 | -18.3 | 21.5* | 8.4 | -0.5 | 4.0
Fc1cccc(CN2CCN(c3ncccn3)CC2)c1 | 0.9 | 11.0 | -6.3 | 2.6 | 41.3* | 1.9 | -0.6 | 112.8*
CCOc1ccccc1NC(=O)C(CC)Sc1nc2ccsc2c(=O)n1CCC(=O)O (configuration not stated) | 0.1 | 4.1 | 2.1 | -25.8 | 2.6 | 3.1 | . | .
C[C@H]1CN(S(=O)(=O)C(C)(C)C)[C@@H](CCO)/C1=C\CCO | . | . | . | -10.7 | . | 1.6 | . | .
COc1ccc(C(=O)NC(=S)NNC(=O)c2ccco2)cc1 | -0.7 | 10.7 | 3.0 | -8.5 | 5.1 | 6.8 | . | .
O=C(CSc1ccc2nnc(-c3ccncc3)n2n1)Nc1ccc2c(c1)OCO2 | -0.8 | -9.5 | -0.7 | -10.4 | 35.3* | 0.6 | -0.2 | -0.3
CCC(OC(=O)c1nsc(Cl)c1Cl)C(=O)NCc1cccs1 (configuration not stated) | -0.5 | 1.4 | -1.4 | 7.4 | 26.9* | 6.2 | -0.6 | -2.6
COC(=O)Cn1cnc2c(NC(=O)c3ccccc3)ncnc21 | . | . | . | -14.3 | . | 0.7 | . | .
O=C(COc1ccccc1Cl)N(Cc1cccs1)C1CCS(=O)(=O)C1 (configuration not stated) | 0.8 | 2.3 | -0.1 | -2.5 | 20.2* | -0.8 | -0.7 | -3.8
O=C(CCc1ccncc1)NC1CCCc2c1cnn2-c1ccc(F)cc1F (configuration not stated) | -2.6 | -1.7 | 4.2 | -7.6 | 15.6* | 3.2 | -0.4 | -1.2
CC(C)c1cc(CNC(=O)c2cc(COc3cncc(Cl)c3)on2)on1 | -2.5 | 10.1 | -12.8 | -0.3 | -2.4 | 2.0 | . | .
COCC(=O)Nc1cccc(C(F)(F)F)c1 | 0.1 | 2.4 | -3.4 | -6.5 | -0.9 | 16.9 | . | .
N#CC(c1ccc(F)cc1)c1ccc(C(=O)c2ccc(F)cc2)cc1 (configuration not stated) | -0.1 | -2.2 | -3.9 | 56.0* | 14.5* | 21.6 | -0.4 | -6.0
CCN1C(=O)[C@H]2[C@@H](c3ccc(C)cc3)N[C@]3(CCCN(Cc4ccccc4)C3=O)[C@H]2C1=O | 0.7 | 14.1 | . | -6.4 | 0.5 | 2.9 | . | .
SMILES | MC4R ag barr | MC4R antagonist | Beta2AR agonist | TAAR1 antag | m5-HT2A agonist | TAAR1 agonist | MOR ag counter | HTR2A ag conf
Cc1ccc(NC(=O)COc2cccc(C)c2C)cc1S(=O)(=O)N1CCCCCC1 | -1.4 | -1.8 | 15.1 | 24.5 | -6.6 | -0.7 | . | .
O=c1[nH]c(-c2ccccc2)cn1C1CCN(Cc2ccc(-c3nc4ccc(Br)cc4nc3-c3ccccc3)cc2)CC1 | . | . | . | 46.8 | . | 8.3 | . | .
Cc1c(Cl)cccc1NC(=O)COC(=O)Cc1ccsc1 | -1.6 | 0.6 | -4.5 | -1.7 | 16.3* | 3.7 | -0.3 | 6.9
O=C(CC1(O)C(=O)Nc2ccccc21)c1ccccc1O (configuration not stated) | -0.1 | 2.5 | 1.8 | 6.1 | 20.7* | 0.1 | -1.3 | -3.0
COc1ccc(NC(=O)CN(C)S(=O)(=O)c2ccc(Cl)cc2)cc1Cl | 1.7 | 6.3 | 12.7 | -8.4 | 2.5 | 5.8 | . | .
COc1cccc(CNC(=O)c2ccccc2-c2ccccc2)c1 | -3.4 | 7.2 | 0.3 | -6.4 | 1.7 | 6.6 | . | .
COc1ccc(C(=O)Nc2cc(C(=O)c3ccccc3)c(C)oc2=O)cc1 | -0.8 | 22.1 | -3.6 | 5.3 | -1.6 | 37.0 | . | .
C[C@@H]1CN([C@@H](C)CO)C(=O)CCCn2nncc2CO[C@@H]1CN(C)C(=O)Nc1cccc(C(F)(F)F)c1 | -0.6 | -1.1 | . | -9.2 | 0.6 | 2.4 | . | .
CC1CCN(Cc2nnnn2CCCC(=O)NCCc2cnn(C)c2)CC1 | 0.9 | 7.3 | 0.9 | -2.5 | 15.6* | 0.6 | -0.7 | -5.4
CCOc1ccc(NC2c3ccccc3C(=O)N2Cc2ccco2)cc1 (configuration not stated) | 0.7 | 3.2 | 8.8 | -32.7 | 38.4* | -2.6 | -0.2 | -4.3
CN(C)c1nc(N(C)C)n(Cc2c(Cl)cccc2Cl)n1 | 1.5 | 3.1 | 0.7 | 1.0 | 24.9* | 4.7 | -0.7 | -3.1
